{"source": "ChEMBL document CHEMBL3580656", "about": "“Chrodrimanins I and J from the Antarctic Moss-Derived Fungus Penicillium funiculosum GWT2-24” (J Nat Prod, 2015)", "key": {"[1]": {"tested_on": "K562", "assay": "Cytotoxicity against human K562 cells by sulforhodamine B assay", "format": "functional, cell-based", "how_it_was_run": "(§1)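 Four human lines tested (K562, HL-60, HeLa, A-549) with adriamycin as positive control. Potency is expressed as IC50.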"}, "[2]": {"tested_on": "HL-60", "assay": "Cytotoxicity against human HL60 cells by sulforhodamine B assay", "format": "functional, cell-based", "how_it_was_run": "as §1"}, "[3]": {"tested_on": "HeLa", "assay": "Cytotoxicity against human HeLa cells by sulforhodamine B assay", "format": "functional, cell-based", "how_it_was_run": "as §1"}, "[4]": {"tested_on": "A549", "assay": "Cytotoxicity against human A549 cells by sulforhodamine B assay", "format": "functional, cell-based", "how_it_was_run": "as §1"}, "[5]": {"tested_on": "Staphylococcus aureus", "assay": "Antibacterial activity against Staphylococcus aureus", "format": "functional"}, "[6]": {"tested_on": "Escherichia coli", "assay": "Antibacterial activity against Escherichia coli", "format": "functional"}, "[7]": {"tested_on": "Influenza A virus", "assay": "Antiviral activity against influenza A virus (A/Puerto Rico/8/34(H1N1)) infected in MDCK cells incubated for 48 hrs assessed as inhibition of virus-induced cytopathic effect by crystal violet staining assay", "format": "functional, organism-based", "settings": "A/Puerto Rico/8/1934(H1N1)", "how_it_was_run": "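Ribavirin served as the positive control. The value is reported as an IC50 in μM.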"}}}
{"smiles": "C[C@@H]1Cc2c3c(cc(O)c2C(=O)O1)O[C@@]1(C)[C@@H](O)C[C@H]2C(C)(C)C(=O)CC[C@]2(C)[C@@H]1C3", "values": [{"measurement": "IC50", "setting": "[1]", "value": "> 50", "unit": "µM"}, {"measurement": "IC50", "setting": "[2]", "value": "> 50", "unit": "µM"}, {"measurement": "IC50", "setting": "[3]", "value": "> 50", "unit": "µM"}, {"measurement": "IC50", "setting": "[4]", "value": "> 50", "unit": "µM"}, {"measurement": "MIC", "setting": "[5]", "value": "> 600", "unit": "µg/mL"}, {"measurement": "MIC", "setting": "[6]", "value": "> 600", "unit": "µg/mL"}, {"measurement": "IC50", "setting": "[7]", "value": "> 200", "unit": "µM"}]}
{"smiles": "C[C@@H]1Cc2c3c(cc(O)c2C(=O)O1)O[C@@]1(C)[C@@H](O)C[C@H]2C(C)(C)C(=O)C=C[C@]2(C)[C@@H]1C3", "values": [{"measurement": "IC50", "setting": "[1]", "value": "> 50", "unit": "µM"}, {"measurement": "IC50", "setting": "[2]", "value": "> 50", "unit": "µM"}, {"measurement": "IC50", "setting": "[3]", "value": "> 50", "unit": "µM"}, {"measurement": "IC50", "setting": "[4]", "value": "> 50", "unit": "µM"}, {"measurement": "MIC", "setting": "[5]", "value": "> 600", "unit": "µg/mL"}, {"measurement": "MIC", "setting": "[6]", "value": "> 600", "unit": "µg/mL"}, {"measurement": "IC50", "setting": "[7]", "value": 21, "unit": "µM"}]}
{"smiles": "C[C@@H]1Cc2c3c(cc(O)c2C(=O)O1)O[C@@]1(C)[C@@H](O)C[C@H]2C(C)(C)[C@@H](O)CC[C@]2(C)[C@@H]1C3", "values": [{"measurement": "IC50", "setting": "[1]", "value": "> 50", "unit": "µM"}, {"measurement": "IC50", "setting": "[2]", "value": "> 50", "unit": "µM"}, {"measurement": "IC50", "setting": "[3]", "value": "> 50", "unit": "µM"}, {"measurement": "IC50", "setting": "[4]", "value": "> 50", "unit": "µM"}, {"measurement": "MIC", "setting": "[5]", "value": "> 600", "unit": "µg/mL"}, {"measurement": "MIC", "setting": "[6]", "value": "> 600", "unit": "µg/mL"}, {"measurement": "IC50", "setting": "[7]", "value": 57, "unit": "µM"}]}
{"smiles": "C[C@H]1OC(=O)c2c(O)cc3c(c2[C@H]1O)C[C@H]1[C@@]2(C)C=CC(=O)C(C)(C)[C@@H]2C[C@H](O)[C@]1(C)O3", "values": [{"measurement": "IC50", "setting": "[1]", "value": "> 50", "unit": "µM"}, {"measurement": "IC50", "setting": "[2]", "value": "> 50", "unit": "µM"}, {"measurement": "IC50", "setting": "[3]", "value": "> 50", "unit": "µM"}, {"measurement": "IC50", "setting": "[4]", "value": "> 50", "unit": "µM"}, {"measurement": "MIC", "setting": "[5]", "value": "> 600", "unit": "µg/mL"}, {"measurement": "MIC", "setting": "[6]", "value": "> 600", "unit": "µg/mL"}, {"measurement": "IC50", "setting": "[7]", "value": "> 200", "unit": "µM"}]}
{"smiles": "CC(=O)O[C@@H]1c2c3c(cc(O)c2C(=O)O[C@@H]1C)O[C@@]1(C)[C@@H](O)C[C@H]2C(C)(C)C(=O)C=C[C@]2(C)[C@@H]1C3", "values": [{"measurement": "IC50", "setting": "[1]", "value": "> 50", "unit": "µM"}, {"measurement": "IC50", "setting": "[2]", "value": "> 50", "unit": "µM"}, {"measurement": "IC50", "setting": "[3]", "value": "> 50", "unit": "µM"}, {"measurement": "IC50", "setting": "[4]", "value": "> 50", "unit": "µM"}, {"measurement": "MIC", "setting": "[5]", "value": "> 600", "unit": "µg/mL"}, {"measurement": "MIC", "setting": "[6]", "value": "> 600", "unit": "µg/mL"}, {"measurement": "IC50", "setting": "[7]", "value": 55, "unit": "µM"}]}
{"smiles": "CC1(C)C(=O)CC[C@@]2(C)[C@H]1CC[C@]1(C)Oc3cc(O)c4c(c3C[C@@H]21)C[C@@H](O)CC4=O", "values": [{"measurement": "IC50", "setting": "[1]", "value": "> 50", "unit": "µM"}, {"measurement": "IC50", "setting": "[2]", "value": "> 50", "unit": "µM"}, {"measurement": "IC50", "setting": "[3]", "value": "> 50", "unit": "µM"}, {"measurement": "IC50", "setting": "[4]", "value": "> 50", "unit": "µM"}, {"measurement": "MIC", "setting": "[5]", "value": "> 600", "unit": "µg/mL"}, {"measurement": "MIC", "setting": "[6]", "value": "> 600", "unit": "µg/mL"}, {"measurement": "IC50", "setting": "[7]", "value": "> 200", "unit": "µM"}]}
{"smiles": "CC1(C)C(=O)C=C[C@@]2(C)[C@H]1CC[C@]1(C)Oc3cc(O)c4c(c3C[C@@H]21)C[C@@H](O)CC4=O", "values": [{"measurement": "IC50", "setting": "[1]", "value": "> 50", "unit": "µM"}, {"measurement": "IC50", "setting": "[2]", "value": "> 50", "unit": "µM"}, {"measurement": "IC50", "setting": "[3]", "value": "> 50", "unit": "µM"}, {"measurement": "IC50", "setting": "[4]", "value": "> 50", "unit": "µM"}, {"measurement": "MIC", "setting": "[5]", "value": "> 600", "unit": "µg/mL"}, {"measurement": "MIC", "setting": "[6]", "value": "> 600", "unit": "µg/mL"}, {"measurement": "IC50", "setting": "[7]", "value": "> 200", "unit": "µM"}]}
